# Assays:
# Type in all cases: functional
# NCI-H322M = test: Growth inhibition of human NCI-H322M cells after 48 hrs; details: for TGI: read-out: pTGI (converted)
# Procedure, shortened: (§1)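 NCI ~60-line screen. Cells were grown in RPMI 1640 with 5% FBS and 2 mM L-glutamine and plated at 5000–40000 cells/well. After a 24 h preincubation, five drug concentrations from DMSO stocks were added for 48 h at 37 °C. Cells were TCA-fixed, stained with SRB and read at 515 nm. GI50 was taken from time-zero and control absorbances and reported as pGI50.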
# T47D = test: Growth inhibition of human T47D cells after 48 hrs; details: for CC50: read-out: Log LC50 (the source's name) (converted); for TGI: read-out: pTGI (converted)
# Procedure, shortened: (§2)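 NCI 60-line screen: cells in RPMI 1640 with 5% FBS and 2 mM L-glutamine, plated at 5000–40000 cells/well, grown 24 h (37 °C, 5% CO₂), then exposed to five 10-fold or ½-log dilutions (DMSO stock) for 48 h. Fixed with TCA (final 10% for adherent cells, 16% for suspension cells), then SRB stained with absorbance at 515 nm. GI50 from percentage growth relative to time-zero and control wells.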
# A498 = test: Growth inhibition of human A498 cells after 48 hrs; details: A498, 48 h; for CC50: read-out: Log LC50 (the source's name) (converted); for TGI: read-out: pTGI (converted); procedure, shortened: as §1
# SK-MEL-2 = test: Growth inhibition of human SK-MEL2 cells after 48 hrs; details: SK-MEL-2, 48 h; for TGI: read-out: pTGI (converted); procedure, shortened: as §1
# UO-31 = test: Growth inhibition of human UO31 cells after 48 hrs; details: UO-31, 48 h; for TGI: read-out: pTGI (converted); procedure, shortened: as §2
# CCRF-CEM = test: Growth inhibition of human CCRF-CEM cells after 48 hrs; details: for TGI: read-out: pTGI (converted); procedure, shortened: as §1
# MDA-MB-435 = test: Growth inhibition of human MDA-MB435 cells after 48 hrs; details: MDA-MB-435, 48 h; for TGI: read-out: pTGI (converted); procedure, shortened: as §1
# PC-3 = test: Growth inhibition of human PC3 cells after 48 hrs; details: PC-3, 48 h; for TGI: read-out: pTGI (converted); procedure, shortened: as §1
# SN12C = test: Growth inhibition of human SN12C cells after 48 hrs; details: for TGI: read-out: pTGI (converted); procedure, shortened: as §2
# OVCAR-4 = test: Growth inhibition of human OVCAR4 cells after 48 hrs; details: OVCAR-4, 48 h; for TGI: read-out: pTGI (converted); procedure, shortened: as §1
# TK-10 = test: Growth inhibition of human TK10 cells after 48 hrs; details: TK-10, 48 h; for TGI: read-out: pTGI (converted); procedure, shortened: as §2
# CAKI-1 = test: Growth inhibition of human CAKI1 cells after 48 hrs; details: CAKI-1, 48 h; for TGI: read-out: pTGI (converted); procedure, shortened: as §1
# U-251 = test: Growth inhibition of human U251 cells after 48 hrs; details: U-251, 48 h; for TGI: read-out: pTGI (converted); procedure, shortened: as §2
# [1] = Growth inhibition of human HS578T cells after 48 hrs; details: Hs-578T; for TGI: read-out: pTGI (converted); procedure, shortened: as §1
# Malme-3M = test: Growth inhibition of human MALME3M cells after 48 hrs; details: for TGI: read-out: pTGI (converted); procedure, shortened: as §1
# SK-OV-3 = test: Growth inhibition of human SKOV3 cells after 48 hrs; details: SK-OV-3, 48 h; for TGI: read-out: pTGI (converted); procedure, shortened: as §2
# SR = test: Growth inhibition of human SR cells after 48 hrs; procedure, shortened: as §2
# A549 = test: Growth inhibition of human A549 cells after 48 hrs; details: A549, 48 h; for CC50: read-out: Log LC50 (the source's name) (converted); for TGI: read-out: pTGI (converted); procedure, shortened: as §1
# SNB-19 = test: Growth inhibition of human SNB19 cells after 48 hrs; details: SNB-19, 48 h; procedure, shortened: as §2
# SNB-75 = test: Growth inhibition of human SNB75 cells after 48 hrs; details: SNB-75, 48 h; procedure, shortened: as §2
# HOP-62 = test: Growth inhibition of human HOP62 cells after 48 hrs; details: HOP-62, 48 h; for TGI: read-out: pTGI (converted); procedure, shortened: as §1
# SK-MEL-28 = test: Growth inhibition of human SK-MEL28 cells after 48 hrs; details: SK-MEL-28, 48 h; for TGI: read-out: pTGI (converted); procedure, shortened: as §1
# ACHN = test: Growth inhibition of human ACHN cells after 48 hrs; details: for TGI: read-out: pTGI (converted); procedure, shortened: as §1
# MOLT-4 = test: Growth inhibition of human MOLT4 cells after 48 hrs; details: MOLT-4, 48 h; for TGI: read-out: pTGI (converted); procedure, shortened: as §1
# RPMI-8226 = test: Growth inhibition of human RPMI8226 cells after 48 hrs; details: RPMI-8226, 48 h; for TGI: read-out: pTGI (converted); procedure, shortened: as §1
compound,measurement,setting,value
Cn1c2ccccc2c2c(=O)n(CCCC(=O)NCCc3c[nH]cn3)c3c(-c4ccccc4)nnn3c21,GI50,NCI-H322M,11 µM
same,LC50,NCI-H322M,> 50.1 µM
same,TGI,NCI-H322M,29.5 µM
same,GI50,T47D,10.5 µM
same,CC50,T47D,> 50.1 µM
same,TGI,T47D,25.1 µM
same,GI50,A498,7.59 µM
same,CC50,A498,30.9 µM
same,TGI,A498,15.1 µM
same,GI50,SK-MEL-2,10.2 µM
same,LC50,SK-MEL-2,42.7 µM
same,TGI,SK-MEL-2,20.9 µM
same,GI50,UO-31,7.41 µM
same,LC50,UO-31,29.5 µM
same,TGI,UO-31,14.8 µM
same,GI50,CCRF-CEM,1.51 µM
same,LC50,CCRF-CEM,> 50.1 µM
same,TGI,CCRF-CEM,> 50.1 µM
same,GI50,MDA-MB-435,10.2 µM
same,LC50,MDA-MB-435,39.8 µM
same,TGI,MDA-MB-435,20 µM
same,GI50,PC-3,8.91 µM
same,LC50,PC-3,44.7 µM
same,TGI,PC-3,20 µM
same,GI50,SN12C,8.71 µM
same,LC50,SN12C,39.8 µM
same,TGI,SN12C,18.6 µM
same,GI50,OVCAR-4,10.2 µM
same,LC50,OVCAR-4,41.7 µM
same,TGI,OVCAR-4,20.4 µM
same,GI50,TK-10,4.79 µM
same,LC50,TK-10,26.9 µM
same,TGI,TK-10,11.5 µM
same,GI50,CAKI-1,12 µM
same,LC50 (concentration killing 50% of cells),CAKI-1,> 50.1 µM
same,TGI,CAKI-1,33.1 µM
same,GI50,U-251,9.55 µM
same,LC50,U-251,36.3 µM
same,TGI,U-251,18.6 µM
same,GI50,[1],10.5 µM
same,LC50 (50% lethal concentration),[1],49 µM
same,TGI,[1],22.4 µM
same,GI50,Malme-3M,7.59 µM
same,LC50,Malme-3M,37.2 µM
same,TGI,Malme-3M,16.6 µM
same,GI50,SK-OV-3,10.2 µM
same,LC50,SK-OV-3,33.9 µM
same,TGI,SK-OV-3,18.6 µM
same,GI50,SR,4.07 µM
same,LC50,SR,> 50.1 µM
same,TGI,SR; read-out: pTGI (converted),> 50.1 µM
same,GI50,A549,12.9 µM
same,CC50,A549,45.7 µM
same,TGI,A549,24 µM
same,GI50,SNB-19,11.7 µM
same,LC50,SNB-19,49 µM
same,TGI,SNB-19; read-out: pTGI (converted),24 µM
same,GI50,SNB-75,10.5 µM
same,LC50,SNB-75,33.1 µM
same,TGI,SNB-75; read-out: pTGI (converted),18.6 µM
same,GI50,HOP-62,7.59 µM
same,LC50,HOP-62,37.2 µM
same,TGI,HOP-62,17 µM
same,GI50,SK-MEL-28,8.91 µM
same,LC50,SK-MEL-28,32.4 µM
same,TGI,SK-MEL-28,17 µM
same,GI50,ACHN,9.77 µM
same,LC50,ACHN,33.1 µM
same,TGI,ACHN,17.8 µM
same,GI50,MOLT-4,3.98 µM
same,LC50,MOLT-4,> 50.1 µM
same,TGI,MOLT-4,21.4 µM
same,GI50,RPMI-8226,10.5 µM
same,LC50,RPMI-8226,> 50.1 µM
same,TGI,RPMI-8226,28.8 µM
CCOC(=O)CNC(=O)CCCn1c(=O)c2c3ccccc3n(C)c2n2nnc(-c3ccccc3)c12,GI50,NCI-H322M,> 50.1 µM
same,LC50,NCI-H322M,> 50.1 µM
same,TGI,NCI-H322M,> 50.1 µM
same,GI50,T47D,43.7 µM
same,CC50,T47D,> 50.1 µM
same,TGI,T47D,> 50.1 µM
same,GI50,A498,7.59 µM
same,CC50,A498,> 50.1 µM
same,TGI,A498,24.5 µM
same,GI50,SK-MEL-2,9.55 µM
same,LC50,SK-MEL-2,> 50.1 µM
same,TGI,SK-MEL-2,28.8 µM
same,GI50,UO-31,47.9 µM
same,LC50,UO-31,> 50.1 µM
same,TGI,UO-31,> 50.1 µM
same,GI50,CCRF-CEM,26.3 µM
same,LC50,CCRF-CEM,> 50.1 µM
same,TGI,CCRF-CEM,> 50.1 µM
same,GI50,MDA-MB-435,> 50.1 µM
same,LC50,MDA-MB-435,39.8 µM
same,TGI,MDA-MB-435,20 µM
same,GI50,PC-3,8.51 µM
same,LC50,PC-3,> 50.1 µM
same,TGI,PC-3,> 50.1 µM
same,GI50,SN12C,> 50.1 µM
same,LC50,SN12C,> 50.1 µM
same,TGI,SN12C,> 50.1 µM
same,GI50,OVCAR-4,> 50.1 µM
same,LC50,OVCAR-4,> 50.1 µM
same,TGI,OVCAR-4,> 50.1 µM
same,GI50,TK-10,8.71 µM
same,LC50,TK-10,> 50.1 µM
same,TGI,TK-10,20.9 µM
same,GI50,CAKI-1,8.32 µM
same,LC50 (concentration killing 50% of cells),CAKI-1,47.9 µM
same,TGI,CAKI-1,20 µM
same,GI50,U-251,4.17 µM
same,LC50,U-251,46.8 µM
same,TGI,U-251,14.5 µM
same,GI50,[1],4.47 µM
same,LC50 (50% lethal concentration),[1],> 50.1 µM
same,TGI,[1],> 50.1 µM
same,GI50,Malme-3M,> 50.1 µM
same,LC50,Malme-3M,> 50.1 µM
same,TGI,Malme-3M,> 50.1 µM
same,GI50,SK-OV-3,6.76 µM
same,LC50,SK-OV-3,> 50.1 µM
same,TGI,SK-OV-3,43.7 µM
same,GI50,A549,33.1 µM
same,CC50,A549,> 50.1 µM
same,TGI,A549,> 50.1 µM
same,LC50,SNB-19,17 µM
same,GI50,SNB-75,1.12 µM
same,LC50,SNB-75,17 µM
same,GI50,HOP-62,5.89 µM
same,LC50,HOP-62,> 50.1 µM
same,TGI,HOP-62,17.8 µM
same,GI50,SK-MEL-28,> 50.1 µM
same,LC50,SK-MEL-28,> 50.1 µM
same,TGI,SK-MEL-28,> 50.1 µM
same,GI50,ACHN,9.33 µM
same,LC50,ACHN,> 50.1 µM
same,TGI,ACHN,33.9 µM
same,GI50,MOLT-4,> 50.1 µM
same,LC50,MOLT-4,> 50.1 µM
same,TGI,MOLT-4,> 50.1 µM
same,GI50,RPMI-8226,10.7 µM
same,LC50,RPMI-8226,> 50.1 µM
same,TGI,RPMI-8226,33.9 µM
